Assay [1] has as its system MT4. As to the kind of experiment: Compound was evaluated for the anti-viral activity against cultured MT-4 cells. It counts as functional, Homo sapiens.
For assay [2], the target named is Human immunodeficiency virus type 1 reverse transcriptase (Human immunodeficiency virus 1, UniProt Q72547). As to the kind of experiment: Ability to inhibit HIV-1 Reverse Transcriptase (RT) using an rC-dG template/primer.
Assay [3] has as its system MT4. The experiment in a line: Concentration of compound which inhibited greater than 95% the spread of infection of cultured MT-4 cells. The assay is classed as functional, Homo sapiens. The essentials:
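MT-4 cells infected with HIV-1 strain IIIb. The spread of infection was measured by p24 core antigen ELISA. The CIC95 is the lowest compound concentration that inhibited spread of infection by more than 95%.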

The structures appear in SMILES notation.

`CCc1cc(NCc2nc3c(Cl)ccc(Cl)c3o2)c(O)nc1C` [L-697661] gave a ClC95 in the assay with MT4 [1] of 50 nM.

On to `O=C1Nc2ccc(Cl)cc2C(C#Cc2nccs2)(C2CC2)N1` (stereo not drawn), for which the ClC95 in the assay with MT4 [1] worked out at 12 nM. In addition, the IC50 in assay [2] is 10.9 nM. The corresponding values for `N#Cc1ccccc1C#CC1(C2CC2)NC(=O)Nc2ccc(Cl)cc21` (stereo not drawn) are 12 nM and 10.8 nM. In assay [2], `O=C1Nc2ccc(Cl)cc2C(C#Cc2cc([N+](=O)[O-])ccn2)(C2CC2)N1` (stereo not drawn) showed an IC50 of over 10000 nM.

In the case of `O=C1Nc2ccc(Cl)cc2C(C#Cc2cnccn2)(C2CC2)N1` (stereo not drawn), the IC50 in assay [2] was determined as 270 nM. Still for that read-out and setting: under `O=C1Nc2ccc(Cl)cc2C(C#Cc2cccnc2)(C2CC2)N1` (stereo not drawn) stands 64.5 nM; under `O=C1Nc2ccc(Cl)cc2[C@](C#Cc2ccccn2)(C2CC2)N1`, 9300 nM; under `O=C1Nc2ccc(Cl)cc2C(C#Cc2ccco2)(C2CC2)N1` (stereo not drawn), 9.2 nM. Still for that read-out and setting: under `CN1C(=O)Nc2ccc(Cl)cc2C1(C#Cc1ccccn1)C1CC1` (stereo not drawn) stands 19.6 nM. For `Cc1ccnc2c1NC(=O)c1cccnc1N2C1CC1` [NEVIRAPINE], the ClC95 in the assay with MT4 [1] came to 100 nM. Take `O=C1Nc2ccc(Cl)cc2[C@@](C#Cc2ccccn2)(C2CC2)N1`: inhibition in assay [2] was half-maximal at 12 nM (IC50). On the same count and under the same terms, next, `O=C1Nc2ccc(Cl)cc2C(C#Cc2ccncc2)(C2CC2)N1` (stereo not drawn): 450 nM.

In the assay with MT4 [1], `CC(C)=CCN1Cc2cccc3nc(S)n(c23)C[C@H]1C` registered a ClC95 of 200 nM. For the same molecule, the IC50 in assay [2] amounted to 70 nM. As to `O=C1Nc2ccc(Cl)cc2C(C#Cc2ccccc2)(C2CC2)N1` (stereo not drawn), the ClC95 in the assay with MT4 [3] turned out to be 100 nM. Further, in assay [2], the concentration for half-maximal inhibition (IC50) worked out at 17.7 nM. `O=C1Nc2ccc(Cl)cc2C(C#Cc2ncccn2)(C2CC2)N1` (stereo not drawn) had an IC50 in assay [2] of 130 nM. On the same count and under the same terms, under `O=C1Nc2ccc(Cl)cc2C(C#Cc2cncnc2)(C2CC2)N1` (stereo not drawn) stands 1500 nM. Molecule `O=C1Nc2ccc(Cl)cc2C(C#Cc2ccccn2)(C2CC2)N1` (stereo not drawn) came in with a ClC95 with MT4 [3] of 25 nM. In assay [2], this molecule returned a half-maximal inhibitory concentration (IC50) of 23.2 nM. In assay [2], `O=C1Nc2ccc(Cl)cc2C(C#Cc2ccccc2[N+](=O)[O-])(C2CC2)N1` (stereo not drawn) returned an IC50 of 12.8 nM.

Values taken from ChEMBL document CHEMBL1127598, “Synthesis of a series of 4-(arylethynyl)-6-chloro-4-cyclopropyl-3,4-dihydroquinazolin-2(1H)-ones as novel non-nucleoside HIV-1 reverse transcriptase inhibitors” (J Med Chem, 1994).
